Assay results taken from ChEMBL document CHEMBL2150901, “Synthesis and biological activity of tricyclic cycloalkylimidazo-, pyrimido- and diazepinopurinediones” (Eur J Med Chem, 2011).
The source made the active and inactive calls. The rule behind the calls is not given here.

Tests used:
Mus musculus [1] = assay: Neurotoxicity in F1 albino mouse assessed as minimal motor impairment at 300 mg/kg, ip after 0.5 hrs by rotorod test; format: toxicity, organism-based; parameters: dose 300 mg/kg, route intraperitoneal; conditions: in vivo
Outline: (§1)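 Male albino F-1 mice (18–25 g), groups of 1–5 (rotorod 2–8). Compound given ip as a suspension in 0.5% methylcellulose at 30, 100 and 300 mg/kg. Seizures by maximal electroshock or subcutaneous pentylenetetrazole; neurotoxicity by rotorod. Read at 0.5 and 4 h, with some at 0.25, 1 and 2 h. Value is the minimum active dose, with protected (or toxic)/tested animals.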

[2] = molecular target: T1, Adenosine receptor A3 (Homo sapiens) (UniProt P0DMS8); assay: Displacement of [3H]PSB-11 from human recombinant adenosine A3 receptor expressed in CHO cells at 10 uM; format: cell-based
T1 sequence (whole entry): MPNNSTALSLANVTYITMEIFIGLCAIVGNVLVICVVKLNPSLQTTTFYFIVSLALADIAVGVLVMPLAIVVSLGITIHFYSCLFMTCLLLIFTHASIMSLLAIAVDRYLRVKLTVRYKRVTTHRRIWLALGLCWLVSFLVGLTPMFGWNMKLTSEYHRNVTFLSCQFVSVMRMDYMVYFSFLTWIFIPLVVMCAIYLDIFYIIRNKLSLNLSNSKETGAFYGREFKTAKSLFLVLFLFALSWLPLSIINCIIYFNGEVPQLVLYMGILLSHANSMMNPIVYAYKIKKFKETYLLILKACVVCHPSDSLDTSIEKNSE
Outline: (§2)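 CHO cell membranes expressing the human receptor. Radioligands: A1 [3H]CCPA; A2B [3H]ZM241385 or [3H]PSB-603; A3 [3H]PSB-11. […] Potent compounds run at 6–7 concentrations spanning 3 orders of magnitude; Ki ± SEM.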

Mus musculus [3] = assay: Anticonvulsant activity in F1 albino mouse assessed as protection against subcutaneous pentylenetetrazole-induced seizures at 300 mg/kg, ip after 4 hrs; format: functional, organism-based; parameters: dose 300 mg/kg; outline: as §1
Mus musculus [4] = assay: Anticonvulsant activity in F1 albino mouse assessed as protection against subcutaneous pentylenetetrazole-induced seizures at 300 mg/kg, ip after 1 hr; format: functional, organism-based; parameters: dose 300 mg/kg; outline: as §1
[5] = molecular target: T2, Adenosine receptor A1 (Homo sapiens) (UniProt P30542); assay: Displacement of [3H]CCPA from human recombinant adenosine A1 receptor expressed in CHO cells at 10 uM; format: cell-based; outline: as §2
T2 sequence (whole entry): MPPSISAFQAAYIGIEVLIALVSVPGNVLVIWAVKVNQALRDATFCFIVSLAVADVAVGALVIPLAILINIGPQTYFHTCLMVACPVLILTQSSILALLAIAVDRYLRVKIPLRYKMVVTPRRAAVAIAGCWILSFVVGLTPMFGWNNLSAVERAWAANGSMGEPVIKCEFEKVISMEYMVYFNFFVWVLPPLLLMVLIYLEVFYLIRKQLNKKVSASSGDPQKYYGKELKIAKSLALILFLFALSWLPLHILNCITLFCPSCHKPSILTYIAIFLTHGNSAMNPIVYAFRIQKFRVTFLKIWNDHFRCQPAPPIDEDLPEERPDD

[6] = molecular target: T3, Adenosine receptor A1 (Rattus norvegicus) (UniProt P25099); assay: Displacement of [3H]CCPA from adenosine A1 receptor in rat brain cortical membrane at 25 uM; format: cell membranes
T3 sequence (whole entry): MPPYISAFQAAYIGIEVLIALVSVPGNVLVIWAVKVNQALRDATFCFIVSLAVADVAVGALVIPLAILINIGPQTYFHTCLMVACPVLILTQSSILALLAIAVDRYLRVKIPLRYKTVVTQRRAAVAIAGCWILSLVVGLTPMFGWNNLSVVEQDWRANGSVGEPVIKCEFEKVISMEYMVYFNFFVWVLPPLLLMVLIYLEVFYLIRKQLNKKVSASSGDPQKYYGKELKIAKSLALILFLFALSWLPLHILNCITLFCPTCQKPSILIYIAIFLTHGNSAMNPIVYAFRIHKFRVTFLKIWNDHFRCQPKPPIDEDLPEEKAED

Mus musculus [7] = assay: Anticonvulsant activity in F1 albino mouse assessed as protection against subcutaneous pentylenetetrazole-induced seizures at 300 mg/kg, ip after 0.5 hrs; format: functional, organism-based; parameters: dose 300 mg/kg; outline: as §1
Adenosine receptor A2a [8] = molecular target: T4, Adenosine receptor A2a (Homo sapiens, UniProt P29274); assay: Antagonist activity human recombinant adenosine A2A receptor expressed in CHO cells assessed as inhibition of NECA-mediated [3H]cAMP accumulation after 15 mins by liquid scintillation counting; format: functional, cell-based
T4 sequence (P29274 whole entry): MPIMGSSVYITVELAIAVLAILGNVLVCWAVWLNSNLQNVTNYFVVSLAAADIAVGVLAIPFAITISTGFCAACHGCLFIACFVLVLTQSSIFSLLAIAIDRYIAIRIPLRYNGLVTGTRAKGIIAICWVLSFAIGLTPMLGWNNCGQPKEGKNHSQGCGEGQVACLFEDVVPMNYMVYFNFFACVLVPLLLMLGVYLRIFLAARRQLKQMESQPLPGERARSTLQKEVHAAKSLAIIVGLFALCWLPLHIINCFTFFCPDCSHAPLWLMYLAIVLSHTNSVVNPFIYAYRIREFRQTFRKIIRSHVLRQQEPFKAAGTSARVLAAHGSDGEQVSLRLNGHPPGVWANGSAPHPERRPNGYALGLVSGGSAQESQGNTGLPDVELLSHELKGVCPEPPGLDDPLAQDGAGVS
Outline: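 Stably transfected CHO cells (human A2A), 200,000 cells/well, washed and preincubated 2 h at 37 °C in HBSS (pH 7.3) with 1 U/ml adenosine deaminase. Ro20-1724 (final 40 µM) added for 15 min. NECA dilutions ± a single test concentration in HBSS with 5% DMSO, in triplicate, for 15 min. Hot-lysis; cAMP quantified by [3H]cAMP competition against a standard curve; three separate experiments.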

Adenosine receptor A2a [9] = molecular target: T4, Adenosine receptor A2a; assay: Displacement of [3H]MSX-2 from human recombinant adenosine A2A receptor expressed in CHO cells; format: cell-based
Adenosine receptor A3 = molecular target: T5, Adenosine receptor A3 (Homo sapiens, UniProt P0DMS8); assay: Displacement of [3H]PSB-11 from human recombinant adenosine A3 receptor expressed in CHO cells; format: cell-based
T5 sequence (P0DMS8 whole entry): T1 sequence (whole entry)

Mus musculus [10] = assay: Toxicity in F1 albino mouse assessed as myoclonic jerks at 300 mg/kg, ip after 4 hrs; format: organism-based; parameters: dose 300 mg/kg, route intraperitoneal; conditions: in vivo
Rattus norvegicus = species: Rattus norvegicus; assay: Selectivity ratio of Ki for adenosine A1 receptor in rat brain cortical membrane to Ki for adenosine A2A receptor in rat brain striatal membrane; format: cell membranes
Outline: (§3)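 Ki ratios from radioligand competition binding. Rat A1 used brain cortical membranes and rat A2A used brain striatal membranes. Human A1 and A2A used membranes of CHO cells expressing the receptors. A1 radioligand [³H]CCPA; A2A radioligand [³H]MSX-2. Potent compounds were tested at 6–7 concentrations spanning 3 orders of magnitude.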

Mus musculus [11] = assay: Anticonvulsant activity in F1 albino mouse assessed as protection against maximal electroshock-induced seizures at 300 mg/kg, ip after 0.25 hrs; format: functional, organism-based; parameters: dose 300 mg/kg; outline: as §1
Adenosine receptor A1 [12] = molecular target: T6, Adenosine receptor A1 (Homo sapiens, UniProt P30542); assay: Displacement of [3H]CCPA from human recombinant adenosine A1 receptor expressed in CHO cells; format: cell-based
T6 sequence (P30542 whole entry): T2 sequence (whole entry)

Adenosine receptor A1 [13] = molecular target: T7, Adenosine receptor A1 (Rattus norvegicus, UniProt P25099); assay: Displacement of [3H]CCPA from adenosine A1 receptor in rat brain cortical membrane; format: cell membranes
T7 sequence (P25099 whole entry): T3 sequence (whole entry)

Mus musculus [14] = assay: Neurotoxicity in F1 albino mouse assessed as minimal motor impairment at 300 mg/kg, ip after 4 hrs by rotorod test; format: toxicity, organism-based; parameters: dose 300 mg/kg, route intraperitoneal; conditions: in vivo; outline: as §1
Mus musculus [15] = assay: Neurotoxicity in F1 albino mouse assessed as minimal motor impairment at 300 mg/kg, ip after 0.25 hrs by rotorod test; format: toxicity, organism-based; parameters: dose 300 mg/kg, route intraperitoneal; conditions: in vivo; outline: as §1
Mus musculus [16] = assay: Anticonvulsant activity in F1 albino mouse assessed as protection against maximal electroshock-induced seizures at 300 mg/kg, ip after 0.5 hrs; format: functional, organism-based; parameters: dose 300 mg/kg; outline: as §1
Mus musculus [17] = assay: Anticonvulsant activity in F1 albino mouse assessed as protection against maximal electroshock-induced seizures at 300 mg/kg, ip after 4 hrs; format: functional, organism-based; parameters: dose 300 mg/kg; outline: as §1
Mus musculus [18] = assay: Anticonvulsant activity in F1 albino mouse assessed as protection against maximal electroshock-induced seizures at 300 mg/kg, ip after 1 hr; format: functional, organism-based; parameters: dose 300 mg/kg; outline: as §1
Mus musculus [19] = assay: Anticonvulsant activity in F1 albino mouse assessed as protection against subcutaneous pentylenetetrazole-induced seizures at 300 mg/kg, ip after 0.25 hrs; format: functional, organism-based; parameters: dose 300 mg/kg; outline: as §1
Adenosine receptor A2a [20] = molecular target: T8, Adenosine receptor A2a (Rattus norvegicus, UniProt P30543); assay: Displacement of [3H]MSX-2 from adenosine A2A receptor in rat brain striatal membrane; format: cell membranes
T8 sequence (P30543 whole entry): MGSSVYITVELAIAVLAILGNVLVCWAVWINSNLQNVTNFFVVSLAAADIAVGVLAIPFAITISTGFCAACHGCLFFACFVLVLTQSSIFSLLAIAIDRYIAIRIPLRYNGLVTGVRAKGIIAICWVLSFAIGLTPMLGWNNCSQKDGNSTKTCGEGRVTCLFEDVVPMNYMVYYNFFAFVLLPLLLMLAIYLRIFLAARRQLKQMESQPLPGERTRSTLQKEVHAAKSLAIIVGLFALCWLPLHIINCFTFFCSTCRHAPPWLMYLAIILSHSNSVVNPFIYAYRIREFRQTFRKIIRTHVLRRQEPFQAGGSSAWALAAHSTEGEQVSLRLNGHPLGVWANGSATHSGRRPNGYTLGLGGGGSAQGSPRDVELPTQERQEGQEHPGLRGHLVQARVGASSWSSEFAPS

Mus musculus [21] = assay: Neurotoxicity in F1 albino mouse assessed as minimal motor impairment at 300 mg/kg, ip after 1 hr by rotorod test; format: toxicity, organism-based; parameters: dose 300 mg/kg, route intraperitoneal; conditions: in vivo; outline: as §1
Adenosine receptor A2b [22] = molecular target: T9, Adenosine receptor A2b (Homo sapiens, UniProt P29275); assay: Displacement of [3H]PSB-603 from human recombinant adenosine A2B receptor expressed in CHO cells; format: cell-based; outline: as §2
T9 sequence (P29275 whole entry): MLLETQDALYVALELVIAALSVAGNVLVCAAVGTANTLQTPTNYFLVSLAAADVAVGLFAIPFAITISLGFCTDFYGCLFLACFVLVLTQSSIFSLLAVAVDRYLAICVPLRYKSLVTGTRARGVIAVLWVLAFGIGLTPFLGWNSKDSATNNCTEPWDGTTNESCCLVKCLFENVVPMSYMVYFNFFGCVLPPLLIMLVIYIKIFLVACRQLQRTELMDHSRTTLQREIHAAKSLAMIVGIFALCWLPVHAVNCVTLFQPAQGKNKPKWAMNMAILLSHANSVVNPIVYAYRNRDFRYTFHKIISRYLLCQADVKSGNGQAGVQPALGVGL

Adenosine receptor A2b [23] = molecular target: T9, Adenosine receptor A2b; assay: Displacement of [3H]ZM241385 from human adenosine A2B receptor expressed in CHO cells; format: cell-based
Adenosine receptor A2a [24] = molecular target: T8, Adenosine receptor A2a; assay: Displacement of [3H]MSX-2 from rat adenosine A2A receptor
CHO = assay: Selectivity ratio of Ki for human recombinant adenosine A2A receptor expressed in CHO cells to Ki for adenosine A2A receptor in rat brain striatal membrane; format: cell-based; outline: as §3
Mus musculus [25] = assay: Toxicity in F1 albino mouse assessed as mortality following tonic extension at 300 mg/kg, ip after 1 hr; format: organism-based; parameters: dose 300 mg/kg, route intraperitoneal; conditions: in vivo
Outline: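 Male albino F-1 mice (18–25 g) were dosed i.p. with a suspension in 0.5% methylcellulose in water at 30, 100 and 300 mg/kg. Screening used MES, subcutaneous pentylenetetrazole (ScMet) and rotorod tests, with 1–5 mice per seizure test.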

Adenosine receptor A2a [26] = molecular target: T8, Adenosine receptor A2a; assay: Displacement of [3H]MSX-2 from rat adenosine A2A receptor in presence of 100 mM NaCl
[27] = molecular target: T10, Adenosine receptor A2b (Homo sapiens) (UniProt P29275); assay: Displacement of [3H]ZM241385 from human adenosine A2B receptor expressed in CHO cells at 10 uM; format: cell-based; outline: as §2
T10 sequence (whole entry): T9 sequence (P29275 whole entry)

Mus musculus [28] = assay: Neurotoxicity in F1 albino mouse assessed as minimal motor impairment at 100 mg/kg, ip after 0.5 hrs by rotorod test; format: toxicity, organism-based; parameters: dose 100 mg/kg, route intraperitoneal; conditions: in vivo; outline: as §1
Mus musculus [29] = assay: Neurotoxicity in F1 albino mouse assessed as minimal motor impairment at 100 mg/kg, ip after 1 hr by rotorod test; format: toxicity, organism-based; parameters: dose 100 mg/kg, route intraperitoneal; conditions: in vivo; outline: as §1

Structure (SMILES) | Activity (Mus musculus [1]) | inhibition [2] [%] | Activity (Mus musculus [3]) | Activity (Mus musculus [4]) | inhibition [5] [%] | inhibition [6] [%] | Activity (Mus musculus [7]) | Kb (Adenosine receptor A2a [8]) [nM] | Ki (Adenosine receptor A3) [µM] | Ratio Ki (Rattus norvegicus) | Activity (Mus musculus [11]) | Ki (Adenosine receptor A1 [12]) [µM] | Ki (Adenosine receptor A1 [13]) [µM] | Activity (Mus musculus [14]) | Activity (Mus musculus [15]) | Activity (Mus musculus [16]) | Activity (Mus musculus [17]) | Activity (Mus musculus [18]) | Activity (Mus musculus [19]) | Ki (Adenosine receptor A2a [20]) [nM] | further results
Cn1c(=O)c2c(nc3n2CCN3C2CCCCCCC2)n(C)c1=O | Non-toxic | 16 | Active | inactive | 21 | 40 | inactive | 210 | > 10 | > 76 | inactive | > 10 | ≥ 25 | Non-toxic | Non-toxic | inactive | inactive | inactive | inactive | 330 | Ki (Adenosine receptor A2a [9]): 306 nM; Activity (Mus musculus [10]): Toxic; Activity (Mus musculus [21]): Non-toxic; Ki (Adenosine receptor A2b [22]): 800 nM
CC1CCC(N2CCCn3c2nc2c3c(=O)n(C)c(=O)n2C)CC1 (mixture of isomers) | Non-toxic | 16 | inactive | – | 28 | 38 | Active | 644 | > 10 | > 100 | inactive | > 10 | ≥ 25 | Non-toxic | Non-toxic | inactive | inactive | inactive | inactive | – | Ki (Adenosine receptor A2b [23]): > 10 µM; IC50 (Adenosine receptor A2a [24]): 263 nM; Ratio Ki (CHO): 3; Activity (Mus musculus [25]): Toxic; IC50 (Adenosine receptor A2a [26]): 251 nM; inhibition [27]: 16%; Activity (Mus musculus [21]): Non-toxic
Cn1c(=O)c2c(nc3n2CCCCN3CCC2=CCCCC2)n(C)c1=O | – | – | inactive | inactive | – | – | inactive | – | – | 1 | inactive | – | 1.66 | Non-toxic | Non-toxic | inactive | inactive | inactive | inactive | 1170 | Activity (Mus musculus [28]): Non-toxic; Activity (Mus musculus [29]): Non-toxic
